The list is not random: actives were taken first. Their share in the collection is about 2.3%.
TRPC6 inhibitor – mouse TRPC6 channel inhibition | Q61143 | HEK293-TRPC6, membrane potential dye, ACh-evoked depolarization; active compounds read low | B-score at 10 µM | 310,000 compounds, 1.1% hits | AID 2553;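 active = B-score under library mean minus 3 SD, initial fluorescence not abnormally high, positive integrated signal ratio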;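 also: B-score derived from integrated fluorescence ratio over the kinetic read; more negative B-score means stronger inhibition of depolarization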
TRPC4 inh – blocks the mouse TRPC4 cation channel | Q9QUQ5 | B-score at 10 µM | 300,000 compounds, 0.39% hits | HEK293 TRPC4beta/mu-opioid, DAMGO-evoked Fluo4 calcium flux; active compounds read low;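 active = B-score over 3 SD under the library average, no early fluorescence shift, positive overall ratio signal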
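Assay system: HEK293 cells with stable TRPC4beta plus mu-opioid receptor expression. Dosing: single dose. Measured by: Fluo4 Ca2+ flux fluorescence. Also added: DAMGO in two steps, submaximal then maximal. Read-out: B score from integrated Fluo4 fluorescence ratio.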
TRPC4 PAM – allosterically enhances the mouse TRPC4 cation channel | 310,000 compounds, 0.42% hits | Q9QUQ5 | B-score at 10 µM | HEK293 TRPC4beta/mu-opioid, DAMGO EC20, Fluo-4 Ca2+ flux; active compounds read high;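 active = B-score of calcium response area above 5 SD of library B-scores, with initial fluorescence ratio within 5 SD of library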;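 also: B-score of integrated fluorescence ratio over time as area under calcium response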
TRPC6 act – activators of mouse TRPC6 channel; Q61143; HEK293-TRPC6 membrane potential dye fluorescence; active compounds read high; B-score at 10 µM; 310,000 compounds, 0.13% hits;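 active = B-score of the integrated fluorescence ratio above library mean plus 3 SD, and starting fluorescence ratio within library mean plus 5 SD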;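 also: higher score means more depolarization so channel activation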
TRPC4 act – opens the mouse TRPC4 cation channel; Q9QUQ5; HEK293 TRPC4beta/mu-opioid, Fluo4 calcium fluorescence; active compounds read high; B-score at 10 µM; 310,000 compounds, 0.49% hits; AID 2237;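 active = B-score above 5 SD of library B-scores, and initial fluorescence ratio not above library mean plus 5 SD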;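 also: positive B-score marks a calcium rise read as TRPC4 activation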
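System – HEK293 cells stably co-expressing mouse TRPC4beta and mu-opioid receptor · Signal – Fluo4 calcium-sensitive dye fluorescence, kinetic, 1 Hz baseline · Benchmarks – buffer (low) and maximal DAMGO (high) · Read-out – B score of integrated fluorescence ratio per well · Incubation – dye loading 45 min room temperature, 110 s kinetic read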
TRPC4 sel inh 2 – mouse TRPC4 off-target activity of TRPC6 inhibitors, second screen | inhibition, % at 10 µM | 920 compounds, 42% hits | shares compounds with TRPC6 inhibitor | HEK293 TRPC4/MOR, membrane potential dye fluorescence; channel activated by saturating DAMGO dose;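 active = compounds whose fluorescence signal differed from control wells by over 3 SD, either direction, in both duplicate plates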
TRPC4 spec – selectivity of TRPC6 inhibitors: effect on mouse TRPC4 | shares compounds with TRPC6 inhibitor | HEK293 TRPC4/mu-opioid, membrane potential fluorescence | activity change, negative = inhibition, % at 10 µM | 920 compounds, 61% hits | AID 2777;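 active = rise or fall in signal beyond 3 SD of buffer-only wells in both replicate plates, either sign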;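 also: integrated kinetic ratio of fluorescence range over baseline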
HEK293 MPD ctr 2-1 – second check of TRPC6 inhibitor effects in parental HEK293 cells. shares compounds with TRPC6 inhibitor. parental HEK293 membrane potential dye fluorescence; maximal acetylcholine challenge after compound addition. signal change vs control, % at 10 µM. 920 compounds, 31% hits. AID 2779;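 active = membrane potential signal moving either way by over 3 SD of the maximum-effect control, in both duplicate plates, meaning non-specific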
HEK293 MPD ctr-1 – checks TRPC6 inhibitor effects in parental HEK293 cells; shares compounds with TRPC6 inhibitor; parental HEK293 membrane potential dye fluorescence; membrane potential signal change, % at 10 µM; 920 compounds, 60% hits;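 active = membrane potential signal shifting up or down by more than 3 SD of buffer-only wells, on both duplicate plates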
HEK293 MPD ctr-2 – counter-screen for TRPC6 modulators: effect in parental HEK293 cells | shares compounds with TRPC6 inhibitor | membrane potential dye fluorescence | membrane potential signal change, % at 10 µM | 2,400 compounds, 51% hits;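 active = membrane potential signal moves up or down beyond 5 SD from buffer-only wells, on both duplicate plates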
HEK293 MPD ctr 2-2 – parental HEK293 nonspecific activity of TRPC6 modulators, second screen | shares compounds with TRPC6 inhibitor | membrane potential dye fluorescence; after compound, maximal acetylcholine stimulation | 2,400 compounds, 14% hits | inhibition, % at 10 µM;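 active = membrane potential signal drops by more than 5 SD from the mean control signal, in both duplicate plates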;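 also: plate controls were acetylcholine ECmax control wells for no effect and buffer only wells for full effect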
TRPC4 ctr mod – tests whether TRPC6 modulators also affect mouse TRPC4 | AID 488927 | shares compounds with TRPC6 inhibitor | percent change from control (negative = decrease, positive = increase), % at 10 µM | 2,400 compounds, 69% hits | HEK293 TRPC4/mu-opioid, membrane potential fluorescence;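 active = membrane potential signal moved up or down beyond 5 SD of buffer control wells, in both duplicate plates, actives on both sides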;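 also: plate controls were assay buffer wells for no effect and DAMGO maximal-effect wells for full effect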
TRPC4/MOR inh 2 – second selectivity test of TRPC6 modulators against mouse TRPC4 | shares compounds with TRPC6 inhibitor | HEK293 TRPC4/mu-opioid, membrane potential dye fluorescence; stimulated with maximal-effect DAMGO | inhibition, % at 10 µM | 2,400 compounds, 55% hits | AID 488928;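 active = drop in membrane potential signal beyond 5 SD of the control wells in both duplicate plates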;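 also: TRPC4 counter screen for TRPC6 hits run under conditions tuned for TRPC6 not TRPC4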
TRPC6 inh conf – mouse TRPC6 inhibitor confirmation. 3,300 compounds, 43% hits. inhibition, % at 10 µM. shares compounds with TRPC6 inhibitor. HEK293-TRPC6, membrane potential dye, ACh-evoked depolarization. AID 488960;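 active = fluorescence ratio falls more than 5 SD below the full-stimulation control mean, in both duplicate runs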;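 also: integrated fluorescence ratio of peak minus minimum over baseline after agonist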
TRPC6 act confirm – mouse TRPC6 activator confirmation | shares compounds with TRPC6 inhibitor | HEK293-TRPC6 membrane potential dye fluorescence, FDSS | activation, % at 10 µM | 2,800 compounds, 11% hits;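 active = ratio signal rise beyond 5 SD above unstimulated control wells' mean, seen in both duplicate runs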;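 also: plate controls were buffer EC0 wells for no effect and acetylcholine ECmax response for full effect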
Active calls of the source: *; i = inactive; · = no result shown; + = active, no number.

SMILES	TRPC6 inhibitor	TRPC4 inh	TRPC4 PAM	TRPC6 act	TRPC4 act	HEK293 MPD ctr-2	HEK293 MPD ctr 2-2	TRPC4 ctr mod	TRPC4/MOR inh 2	TRPC6 inh conf	TRPC6 act confirm	others
CC(=O)Nc1ccc(S(=O)(=O)N(C)CC(=O)OC(C)C(=O)NC2CCCCC2)cc1 (stereo not given)	i	i	i	i	i	·	·	·	·	·	·
N[C@@H](Cc1cc(I)c(Oc2ccc(O)c(I)c2)c(I)c1)C(=O)O	i	i	i	i	i	·	·	·	·	·	·
CC(C)C(O)(C#CCN1CCCCCC1)c1ccccc1 (stereo not given)	-7.1*	i	i	i	i	·	·	·	·	61%*	·	TRPC4 sel inh 2=i;TRPC4 spec=13%*;HEK293 MPD ctr 2-1=i;HEK293 MPD ctr-1=11%*
CCN(CC)CCCCNc1ncc2cc(-c3cc(OC)cc(OC)c3)c(NC(=O)NC(C)(C)C)nc2n1	-5.5*	i	i	i	i	i	i	i	43%*	54%*	i
CC(=O)Nc1ccc(NS(=O)(=O)c2ccccc2)cc1	i	i	i	i	i	·	·	·	·	·	·
O=C(CN(C(=O)CCC(=O)Nc1ccccn1)c1ccc(F)cc1)NCCc1ccccc1	i	i	i	i	i	·	·	·	·	·	·
CC(C)C(NC(=O)c1ccc(Cl)cc1)C(=O)NCC1CCCO1 (stereo not given)	i	i	i	i	i	·	·	·	·	·	·
CCN1CCc2c(C#N)c(NCc3ccccc3)nc(N(CC)CC)c2C1	-7.2*	i	i	i	i	·	·	·	·	i	i	TRPC4 sel inh 2=66%*;TRPC4 spec=-10%*;HEK293 MPD ctr 2-1=i;HEK293 MPD ctr-1=i
CN(C)C(CNc1ncnc2ccccc12)c1c(F)cccc1Cl (stereo not given)	i	i	i	i	i	·	·	·	·	·	·
COc1ccc(C(CCN(Cc2ccc(OC)c(OC)c2)C(C)=O)C(C)C)cc1 (stereo not given)	i	i	i	i	i	·	·	·	·	·	·
Oc1ccc(-c2[nH]ncc2-c2ccc(Cl)cc2)c(O)c1	-7.4*	i	i	i	i	-74%*	i	-22%*	79%*	46%*	i
CC(=O)Nc1cccc(NC(=O)CSc2nccn2Cc2ccccc2)c1	i	i	i	i	i	·	·	·	·	·	·
N=c1c2c(ncn1Cc1ccco1)Oc1c(ccc3ccccc13)C2c1ccccc1 (stereo not given)	i	i	i	i	i	·	·	·	·	·	·
COc1ccc(OC)c(CNc2ncc(-c3ccc(F)cc3)n2C)c1	-5.3*	i	i	i	i	i	i	i	68%*	57%*	i
Cc1ccc(OS(=O)(=O)c2c(C)nn(C)c2Cl)c(C)c1	-6.5*	i	i	i	i	i	i	i	i	72%*	i
CC[N+](C)(CC)CCC(c1ccccc1)C1CCCCC1 (stereo not given)	-9.6*	i	i	i	i	·	·	·	·	81%*	i	TRPC4 sel inh 2=i;TRPC4 spec=i;HEK293 MPD ctr 2-1=-16%*;HEK293 MPD ctr-1=i
Cc1ncc(C[n+]2csc(CCOC(=O)CC34CC5CC(CC(C5)C3)C4)c2C)c(N)n1	i	i	i	i	i	·	·	·	·	·	·
CC(Nc1nc(N2CCN(S(C)(=O)=O)CC2)nc2ccccc12)c1ccccc1 (stereo not given)	-6*	i	i	i	i	-158%*	i	-26%*	52%*	i	i
Oc1ccc(-c2[nH]ncc2-c2cccc3cccnc23)c(O)c1	i	i	i	i	i	·	·	·	·	·	·
Cc1c(N(C)C)nc2ccccc2c1N	-10*	i	i	i	i	·	·	·	·	i	i	TRPC4 sel inh 2=44%*;TRPC4 spec=-18%*;HEK293 MPD ctr 2-1=i;HEK293 MPD ctr-1=-312%*
Cc1cccc(C)c1N=Nc1c(C)cc(O)cc1C	i	i	i	i	i	·	·	·	·	·	·
CCN(CC)CC#CC(O)(c1ccccc1)c1ccccc1	-14*	i	i	i	i	·	·	·	·	80%*	i	TRPC4 sel inh 2=i;TRPC4 spec=1.8%*;HEK293 MPD ctr 2-1=-31%*;HEK293 MPD ctr-1=5.0%*
CCCn1ncc(CN2CCC(N3CCC(C(=O)N4CCOCC4)CC3)CC2)c1C	i	i	i	i	i	·	·	·	·	·	·
CC(=O)c1cccc(Nc2cc(C)nc3c(C)cccc23)c1	-5.4*	i	i	i	i	-122%*	57%*	-26%*	52%*	52%*	i
O=S(=O)(NC1CCSc2ccccc21)c1ccc(Cl)nc1 (stereo not given)	-6.2*	i	i	i	i	i	i	i	i	i	i
O=C(c1sc2ccccc2c1Cl)N(Cc1ccccc1Cl)C1CCS(=O)(=O)C1 (stereo not given)	i	i	i	i	i	·	·	·	·	·	·
COc1ccccc1N1CCN(C2=Nc3cccc4cccc2c34)CC1	-8.7*	i	i	i	i	-214%*	79%*	-45%*	84%*	60%*	i
CCOC(=O)N1CCN(C(=O)c2oc3ccc(S(=O)(=O)N(CC)CC)cc3c2C)CC1	i	i	i	i	i	·	·	·	·	·	·

Source: PubChem
